Values after ≈ are worked out from the molar mass of the structure shown. Where a SMILES comes first, the peptide text is derived from it. [ ]: non-standard residue; d: D form. 3Abz = Nc1cccc(C(=O)O)c1; Orn = NCCC[CH](N)C(=O)O
Key:
trypsin = test: Proteolytic stability assessed as trypsin (unknown origin)-mediated compound degradation by measuring compound remaining after 4 days by RP-HPLC analysis; assay type: ADME; conditions: human, trypsin; read-out: Stability
Procedure, shortened: (§1)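 Compound at 1 mg/mL in 0.1 M NH4HCO3 (pH 8.2) combined with trypsin or α-chymotrypsin solution (1 mg enzyme per 50 mL of the same buffer) at 37 °C. Aliquots taken over time and quenched with 10% formic acid. Remaining compound quantified by C18 RP-HPLC. An enzyme-free control was run for each test.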

Bacillus subtilis = test: Antibacterial activity against Bacillus subtilis MTCC 2763 assessed as growth inhibition after 18 hrs by CLSI microdilution broth assay; assay type: functional; conditions: MTCC 2763, 18 h
Pseudomonas aeruginosa = test: Antibacterial activity against Pseudomonas aeruginosa MTCC 2295 assessed as growth inhibition after 18 hrs by CLSI microdilution broth assay; assay type: functional; conditions: MTCC 2295, 18 h
Plasma [1] = test: Stability in human plasma assessed as compound degradation after 12 hrs by RP-HPLC analysis; assay type: ADME, cell-free
Procedure, shortened: (§2)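 Compound (1 mg/mL stock in water; 50 µL) added to 1 mL fresh heparinized human plasma and held at 37 °C. Samples taken at 30 min, 1, 2, 6, 12 and 24 h. Proteins precipitated with 95% ethanol, cooled at 4 °C for 15 min and centrifuged at 18,000 g. Supernatant analyzed by RP-HPLC with UV detection at 280 nm.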

Staphylococcus aureus [2] = test: Antibacterial activity against Staphylococcus aureus MTCC 3160 assessed as growth inhibition after 18 hrs by CLSI microdilution broth assay; assay type: functional; conditions: MTCC 3160, 18 h
HaCaT [3] = test: Cytotoxicity against human HaCaT cells assessed as decrease in cell viability after 24 hrs by MTT assay; assay type: cell-based
Procedure, shortened: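 HaCaT keratinocytes grown as a monolayer in DMEM with 10% FBS and penicillin/streptomycin, 37 °C, 5% CO2. Seeded 24 h, then exposed to compound for 24 h. MTT (5 mg/mL stock in PBS) added for 4 h; formazan dissolved in isopropanol and read at 570 nm. Growth inhibition calculated relative to medium-only controls. Two independent experiments in triplicate.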

Staphylococcus aureus [4] = test: Antibacterial activity against methicillin-resistant Staphylococcus aureus ATCC BAA-1720 assessed as growth inhibition after 18 hrs by CLSI microdilution broth assay; assay type: functional; conditions: ATCC BAA-1720, 18 h
Procedure, shortened: (§3)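 Modified CLSI broth microdilution in Mueller-Hinton broth. Wells held 90 µL of about 2 × 10^5 CFU/mL inoculum plus 10 µL of serially diluted peptidomimetic, range 0.7-100 µg/mL. Plates were incubated overnight with agitation at 37 °C and absorbance read at 600 nm after 18 h. Controls: inoculum without compound, and uninoculated broth. Run in triplicate.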

[5] = (§4) Stability in human plasma assessed as compound degradation after 24 hrs by RP-HPLC analysis; assay type: ADME, cell-free; conditions: read-out: Drug degradation; procedure, shortened: as §2
[6] = Selectivity ratio of HC50 for hemolysis in human RBC to MIC for Staphylococcus aureus
[7] = system: Staphylococcus epidermidis; test: Antibacterial activity against methicillin-resistant Staphylococcus epidermidis ATCC 51625 assessed as growth inhibition after 18 hrs by CLSI microdilution broth assay; assay type: functional; conditions: ATCC 51625, 18 h; procedure, shortened: as §3
[8] = Induction of hemolysis in human RBC assessed as hemoglobin release after 1 hr by microtiter plate reader analysis; assay type: cell-based, Erythrocyte; conditions: for HC10: erythrocyte, 1 h; for HC50 at 1 h: red blood cells
Procedure, shortened: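 Freshly isolated human RBCs washed three times in PBS (35 mM phosphate, 150 mM NaCl, pH 7.2) and used as a 4% (v/v) suspension. Mixed 1:1 with twofold serial dilutions of compound, incubated 1 h at 37 °C without agitation, then centrifuged. Supernatant A540 read. PBS defined 0% and 1% Triton X-100 defined 100% lysis; HC50 and HC10 derived.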

[9] = Stability in human plasma assessed as compound degradation after 30 mins by RP-HPLC analysis; assay type: ADME, cell-free; conditions: read-out: Drug degradation; procedure, shortened: as §2
HaCaT [10] = test: Cytotoxicity against human HaCaT cells at 100 to 500 ug/ml after 24 hrs by LDH release assay; assay type: cell-based
Procedure, shortened: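 HaCaT cells (DMEM with 10% FBS, 37 °C, 5% CO2) seeded for 24 h, then treated with varying concentrations for 24 h. LDH measured at 490 nm in both supernatant and trypsinized cell lysate with a non-radioactive kit. % release = supernatant/(supernatant + lysate) × 100. Two independent experiments in triplicate.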

[11] = Retention time of the compound by HPLC analysis; assay type: physicochemical
Procedure, shortened: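 Analytical RP-HPLC on a C18 column (5 µm, 4.6 × 250 mm) at room temperature. Run a linear gradient of 0.5-60% acetonitrile containing 0.05% TFA against water containing 0.05% TFA at 0.5 mL/min.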

Escherichia coli = test: Antibacterial activity against Escherichia coli MTCC 723 assessed as growth inhibition after 18 hrs by CLSI microdilution broth assay; assay type: functional; conditions: MTCC 723, 18 h
alpha chymotrypsin = test: Proteolytic stability assessed as alpha chymotrypsin (unknown origin)-mediated compound degradation by measuring compound remaining after 4 days by RP-HPLC analysis; assay type: ADME; conditions: human, read-out: Stability; procedure, shortened: as §1
Plasma [12] = test: as §4; assay type: ADME, cell-free; conditions: 24 h; procedure, shortened: as §2

Compound	remaining at 96 h (trypsin)	MIC (Bacillus subtilis)	MIC (Pseudomonas aeruginosa)	Stability (Plasma [1])	MIC (Staphylococcus aureus [2])	Activity (HaCaT [3])	MIC (Staphylococcus aureus [4])	metabolised at 24 h [5]	Selectivity ratio [6]	MIC [7]	HC10 [8]	HC50 at 1 h [8]	metabolised at 0.5 h [9]	Activity (HaCaT [10])	Retention_time [11]	MIC (Escherichia coli)	remaining at 96 h (alpha chymotrypsin)	Stability (Plasma [12])
N=C(N)NCCCC(NC(=O)C(Cc1c[nH]c2ccccc12)NC(=O)C(Cc1c[nH]c2ccccc12)NC(=O)C(CCCNC(=N)N)NC(=O)C(N)Cc1c[nH]c2ccccc12)C(N)=O (stereo not drawn) (H-WRWWR-NH2; configuration not given here)	21%	50 µg/mL (≈ 56.3 µM)	70 µg/mL (≈ 78.8 µM)	Stable	15 µg/mL (≈ 16.9 µM)	Dose-dependent effect	17.5 µg/mL (≈ 19.7 µM)	18%	13.3	20 µg/mL (≈ 22.5 µM)	60 µg/mL	200 µg/mL	5.31%	Toxic	30.604 min	40 µg/mL (≈ 45 µM)	44%	
N=C(N)NCCCC(NC(=O)C(Cc1c[nH]c2ccccc12)NC(=O)c1cccc(NC(=O)C(CCCNC(=N)N)NC(=O)C(N)Cc2c[nH]c3ccccc23)c1)C(N)=O (stereo not drawn) (H-WR[3Abz]WR-NH2; configuration not given here)		75 µg/mL (≈ 91.4 µM)	120 µg/mL (≈ 146 µM)		60 µg/mL (≈ 73.1 µM)		50 µg/mL (≈ 60.9 µM)		6.66	75 µg/mL (≈ 91.4 µM)	220 µg/mL	400 µg/mL			24.982 min	150 µg/mL (≈ 183 µM)		
N=C(N)NCCCC(NC(=O)C(CCCNC(=N)N)NC(=O)c1cccc(NC(=O)C(CCCNC(=N)N)NC(=O)C(Cc2c[nH]c3ccccc23)NC(=O)C(N)Cc2c[nH]c3ccccc23)c1)C(N)=O (stereo not drawn) (H-WWR[3Abz]RR-NH2; configuration not given here)		70 µg/mL (≈ 71.6 µM)	100 µg/mL (≈ 102 µM)		50 µg/mL (≈ 51.2 µM)		50 µg/mL (≈ 51.2 µM)		7.6	50 µg/mL (≈ 51.2 µM)	200 µg/mL	380 µg/mL			27.34 min	75 µg/mL (≈ 76.8 µM)		
N=C(N)NCCCC(NC(=O)c1cccc(NC(=O)C(Cc2c[nH]c3ccccc23)NC(=O)C(N)Cc2c[nH]c3ccccc23)c1)C(N)=O (stereo not drawn) (H-WW[3Abz]R-NH2; configuration not given here)		150 µg/mL (≈ 226 µM)	170 µg/mL (≈ 256 µM)		120 µg/mL (≈ 181 µM)		200 µg/mL (≈ 301 µM)		2	> 200 µg/mL	100 µg/mL	240 µg/mL			28.661 min	150 µg/mL (≈ 226 µM)		
N=C(N)NCCCC(NC(=O)C(CCCNC(=N)N)NC(=O)c1cccc(NC(=O)C(Cc2c[nH]c3ccccc23)NC(=O)C(N)Cc2c[nH]c3ccccc23)c1)C(N)=O (stereo not drawn) (H-WW[3Abz]RR-NH2; configuration not given here)		70 µg/mL (≈ 85.3 µM)	125 µg/mL (≈ 152 µM)		50 µg/mL (≈ 60.9 µM)		50 µg/mL (≈ 60.9 µM)		8	75 µg/mL (≈ 91.4 µM)	150 µg/mL	400 µg/mL			25.377 min	120 µg/mL (≈ 146 µM)		
NCCCC(NC(=O)C(Cc1c[nH]c2ccccc12)NC(=O)C(Cc1c[nH]c2ccccc12)NC(=O)C(CCCN)NC(=O)C(N)Cc1c[nH]c2ccccc12)C(N)=O (stereo not drawn) (H-W[Orn]WW[Orn]-NH2; configuration not given here)	82%	120 µg/mL (≈ 149 µM)	150 µg/mL (≈ 187 µM)		50 µg/mL (≈ 62.2 µM)	Dose-dependent effect	50 µg/mL (≈ 62.2 µM)		4.5	70 µg/mL (≈ 87.1 µM)	65 µg/mL	225 µg/mL	4.72%	Toxic	28.309 min	70 µg/mL (≈ 87.1 µM)	44%	Stable
NCCCC(NC(=O)C(CCCN)NC(=O)c1cccc(NC(=O)C(Cc2c[nH]c3ccccc23)NC(=O)C(CCCN)NC(=O)C(N)Cc2c[nH]c3ccccc23)c1)C(N)=O (stereo not drawn) (H-W[Orn]W[3Abz][Orn][Orn]-NH2; configuration not given here)		40 µg/mL (≈ 47 µM)	75 µg/mL (≈ 88.1 µM)		25 µg/mL (≈ 29.4 µM)		25 µg/mL (≈ 29.4 µM)		18	20 µg/mL (≈ 23.5 µM)	175 µg/mL	450 µg/mL			24.782 min	70 µg/mL (≈ 82.3 µM)		
NCCCC(NC(=O)C(Cc1c[nH]c2ccccc12)NC(=O)c1cccc(NC(=O)C(CCCN)NC(=O)C(CCCN)NC(=O)C(N)Cc2c[nH]c3ccccc23)c1)C(N)=O (stereo not drawn) (H-W[Orn][Orn][3Abz]W[Orn]-NH2; configuration not given here)		75 µg/mL (≈ 88.1 µM)	100 µg/mL (≈ 118 µM)		40 µg/mL (≈ 47 µM)		50 µg/mL (≈ 58.8 µM)		12.5	40 µg/mL (≈ 47 µM)	170 µg/mL	500 µg/mL			24.193 min	75 µg/mL (≈ 88.1 µM)		
NCCCC(N)C(=O)NC(Cc1c[nH]c2ccccc12)C(=O)NC(Cc1c[nH]c2ccccc12)C(=O)Nc1cccc(C(=O)NC(CCCN)C(=O)NC(CCCN)C(N)=O)c1 (stereo not drawn) (H-[Orn]WW[3Abz][Orn][Orn]-NH2; configuration not given here)		100 µg/mL (≈ 118 µM)	100 µg/mL (≈ 118 µM)		50 µg/mL (≈ 58.8 µM)		50 µg/mL (≈ 58.8 µM)		8.8	50 µg/mL (≈ 58.8 µM)	150 µg/mL	440 µg/mL			23.979 min	100 µg/mL (≈ 118 µM)		
NCCCC(N)C(=O)NC(Cc1c[nH]c2ccccc12)C(=O)Nc1cccc(C(=O)NC(Cc2c[nH]c3ccccc23)C(=O)NC(CCCN)C(N)=O)c1 (stereo not drawn) (H-[Orn]W[3Abz]W[Orn]-NH2; configuration not given here)		50 µg/mL (≈ 67.9 µM)	40 µg/mL (≈ 54.3 µM)		17.5 µg/mL (≈ 23.7 µM)		20 µg/mL (≈ 27.1 µM)		> 28.6	15 µg/mL (≈ 20.4 µM)	190 µg/mL	> 500 µg/mL			24.231 min	50 µg/mL (≈ 67.9 µM)		
NCCCC(N)C(=O)NC(CCCN)C(=O)NC(Cc1c[nH]c2ccccc12)C(=O)NC(Cc1c[nH]c2ccccc12)C(=O)NC(CCCN)C(N)=O (stereo not drawn) (H-[Orn][Orn]WW[Orn]-NH2; configuration not given here)		100 µg/mL (≈ 137 µM)	150 µg/mL (≈ 205 µM)		70 µg/mL (≈ 95.6 µM)		100 µg/mL (≈ 137 µM)		4.42	100 µg/mL (≈ 137 µM)	100 µg/mL	310 µg/mL			26.672 min	120 µg/mL (≈ 164 µM)		
NCCCC(N)C(=O)NC(CCCN)C(=O)NC(Cc1c[nH]c2ccccc12)C(=O)Nc1cccc(C(=O)NC(Cc2c[nH]c3ccccc23)C(=O)NC(CCCN)C(N)=O)c1 (stereo not drawn) (H-[Orn][Orn]W[3Abz]W[Orn]-NH2; configuration not given here)		40 µg/mL (≈ 47 µM)	50 µg/mL (≈ 58.8 µM)		7.5 µg/mL (≈ 8.81 µM)		10.2 µg/mL (≈ 12 µM)		60	12.5 µg/mL (≈ 14.7 µM)	120 µg/mL	450 µg/mL			24.231 min	40 µg/mL (≈ 47 µM)		

— ChEMBL document CHEMBL3286351, “Antibacterial evaluation of structurally amphipathic, membrane active small cationic peptidomimetics: synthesized by incorporating 3-amino benzoic acid as peptidomimetic element” (Eur J Med Chem, 2014)
